# Reference: paper PMC12495087 (ESMO Open, 2025)
# Assay: phase I study BOS172738-01: safety and tolerability
# Assay type: in vivo, human
# Conditions: for patients who discontinued study treatment due to AEs: interim cut-off
# Outline: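 Patients received at least one dose of oral drug given once daily in 28-day cycles. Part A escalated 10–150 mg, by accelerated titration (dose doubling) and then 3+3 Fibonacci steps; part B used 75 mg. AEs were graded by CTCAE v4.03 from first dose to 31 days after last dose. DLTs counted in cycle 1. Missing causality was scored as related and missing grade as grade 3.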
# [1] = part A, all dose levels, n = 67
# [2] = part B, RET gene-fusion NSCLC, 75 mg, n = 20
# [3] = part B, RET gene-mutant MTC, 75 mg, n = 7
structure (smiles),measurement,setting,value
COc1cc2cc(-c3ccc(CC(=O)Nc4cc(C(C)(C)C(F)(F)F)no4)cn3)cnc2cc1OC [BOS172738],"TEAE related to BOS, any",[1],61 (91) n (%)
same,"TEAE related to BOS, grade ≥3",[1],39 (58) n (%)
same,patients who discontinued study treatment due to AEs,"part A, % of 69 screened",18 (26%) n (%)
same,Any TEAE,"part B total, n = 50",50 (100) n (%)
same,Any TEAE leading to BOS discontinuation,"part B total, n = 50",7 (14) n (%)
same,Any TEAE leading to BOS dose interruption,"part B total, n = 50",33 (66) n (%)
same,Any TEAE leading to BOS dose reduction,"part B total, n = 50",10 (20) n (%)
same,Any TEAE leading to study discontinuation,"part B total, n = 50",7 (14) n (%)
same,Any TEAE related to BOS leading to BOS discontinuation,"part B total, n = 50",2 (4) n (%)
same,Any TEAE related to BOS leading to study discontinuation,"part B total, n = 50",1 (2) n (%)
same,Any TEAE resulting in death,"part B total, n = 50",2 (4) n (%)
same,"Any TEAE, grade ≥3","part B total, n = 50",41 (82) n (%)
same,Serious TEAEs related to BOS,"part B total, n = 50",2 (4) n (%)
same,"Serious TEAEs, any","part B total, n = 50",28 (56) n (%)
same,"TEAE related to BOS, CTCAE grade ≥3: Anemia","part B total, n = 50",3 (6) n (%)
same,"TEAE related to BOS, CTCAE grade ≥3: Asthenia","part B total, n = 50",0 n (%)
same,"TEAE related to BOS, CTCAE grade ≥3: Blood creatinine phosphokinase increased","part B total, n = 50",10 (20) n (%)
same,"TEAE related to BOS, CTCAE grade ≥3: Diarrhea","part B total, n = 50",0 n (%)
same,"TEAE related to BOS, CTCAE grade ≥3: Hypophosphatemia","part B total, n = 50",3 (6) n (%)
same,"TEAE related to BOS, CTCAE grade ≥3: Lymphopenia","part B total, n = 50",2 (4) n (%)
same,"TEAE related to BOS, CTCAE grade ≥3: Muscular weakness","part B total, n = 50",0 n (%)
same,"TEAE related to BOS, CTCAE grade ≥3: Myositis","part B total, n = 50",0 n (%)
same,"TEAE related to BOS, CTCAE grade ≥3: Neutropenia","part B total, n = 50",0 n (%)
same,"TEAE related to BOS, CTCAE grade ≥3: Neutrophil count decreased","part B total, n = 50",7 (14) n (%)
same,"TEAE related to BOS, any","part B total, n = 50",38 (76) n (%)
same,"TEAE related to BOS, grade ≥3","part B total, n = 50",24 (48) n (%)
same,Any TEAE,"part B, Other, 75 mg, n = 23",23 (100) n (%)
same,Any TEAE leading to BOS discontinuation,"part B, Other, 75 mg, n = 23",5 (22) n (%)
same,Any TEAE leading to BOS dose interruption,"part B, Other, 75 mg, n = 23",11 (48) n (%)
same,Any TEAE leading to BOS dose reduction,"part B, Other, 75 mg, n = 23",4 (17) n (%)
same,Any TEAE leading to study discontinuation,"part B, Other, 75 mg, n = 23",3 (13) n (%)
same,Any TEAE related to BOS leading to BOS discontinuation,"part B, Other, 75 mg, n = 23",1 (4) n (%)
same,Any TEAE related to BOS leading to study discontinuation,"part B, Other, 75 mg, n = 23",0 n (%)
same,Any TEAE resulting in death,"part B, Other, 75 mg, n = 23",1 (4) n (%)
same,"Any TEAE, grade ≥3","part B, Other, 75 mg, n = 23",16 (70) n (%)
same,Serious TEAEs related to BOS,"part B, Other, 75 mg, n = 23",1 (4) n (%)
same,"Serious TEAEs, any","part B, Other, 75 mg, n = 23",17 (74) n (%)
same,"TEAE related to BOS, CTCAE grade ≥3: Anemia","part B, Other, 75 mg, n = 23",1 (4) n (%)
same,"TEAE related to BOS, CTCAE grade ≥3: Asthenia","part B, Other, 75 mg, n = 23",0 n (%)
same,"TEAE related to BOS, CTCAE grade ≥3: Blood creatinine phosphokinase increased","part B, Other, 75 mg, n = 23",0 n (%)
same,"TEAE related to BOS, CTCAE grade ≥3: Diarrhea","part B, Other, 75 mg, n = 23",0 n (%)
same,"TEAE related to BOS, CTCAE grade ≥3: Hypophosphatemia","part B, Other, 75 mg, n = 23",1 (4) n (%)
same,"TEAE related to BOS, CTCAE grade ≥3: Lymphopenia","part B, Other, 75 mg, n = 23",1 (4) n (%)
same,"TEAE related to BOS, CTCAE grade ≥3: Muscular weakness","part B, Other, 75 mg, n = 23",0 n (%)
same,"TEAE related to BOS, CTCAE grade ≥3: Myositis","part B, Other, 75 mg, n = 23",0 n (%)
same,"TEAE related to BOS, CTCAE grade ≥3: Neutropenia","part B, Other, 75 mg, n = 23",0 n (%)
same,"TEAE related to BOS, CTCAE grade ≥3: Neutrophil count decreased","part B, Other, 75 mg, n = 23",1 (4) n (%)
same,"TEAE related to BOS, any","part B, Other, 75 mg, n = 23",11 (48) n (%)
same,"TEAE related to BOS, grade ≥3","part B, Other, 75 mg, n = 23",4 (17) n (%)
same,Any TEAE,[2],20 (100) n (%)
same,Any TEAE leading to BOS discontinuation,[2],1 (5) n (%)
same,Any TEAE leading to BOS dose interruption,[2],17 (85) n (%)
same,Any TEAE leading to BOS dose reduction,[2],4 (20) n (%)
same,Any TEAE leading to study discontinuation,[2],3 (15) n (%)
same,Any TEAE related to BOS leading to BOS discontinuation,[2],0 n (%)
same,Any TEAE related to BOS leading to study discontinuation,[2],0 n (%)
same,Any TEAE resulting in death,[2],1 (5) n (%)
same,"Any TEAE, grade ≥3",[2],19 (95) n (%)
same,Serious TEAEs related to BOS,[2],1 (5) n (%)
same,"Serious TEAEs, any",[2],9 (45) n (%)
same,"TEAE related to BOS, CTCAE grade ≥3: Anemia",[2],2 (10) n (%)
same,"TEAE related to BOS, CTCAE grade ≥3: Asthenia",[2],0 n (%)
same,"TEAE related to BOS, CTCAE grade ≥3: Blood creatinine phosphokinase increased",[2],8 (40) n (%)
same,"TEAE related to BOS, CTCAE grade ≥3: Diarrhea",[2],0 n (%)
same,"TEAE related to BOS, CTCAE grade ≥3: Hypophosphatemia",[2],0 n (%)
same,"TEAE related to BOS, CTCAE grade ≥3: Lymphopenia",[2],1 (5) n (%)
same,"TEAE related to BOS, CTCAE grade ≥3: Muscular weakness",[2],0 n (%)
same,"TEAE related to BOS, CTCAE grade ≥3: Myositis",[2],0 n (%)
same,"TEAE related to BOS, CTCAE grade ≥3: Neutropenia",[2],0 n (%)
same,"TEAE related to BOS, CTCAE grade ≥3: Neutrophil count decreased",[2],5 (25) n (%)
same,"TEAE related to BOS, any",[2],20 (100) n (%)
same,"TEAE related to BOS, grade ≥3",[2],14 (70) n (%)
same,Any TEAE,[3],7 (100) n (%)
same,Any TEAE leading to BOS discontinuation,[3],1 (14) n (%)
same,Any TEAE leading to BOS dose interruption,[3],5 (71) n (%)
same,Any TEAE leading to BOS dose reduction,[3],2 (29) n (%)
same,Any TEAE leading to study discontinuation,[3],1 (14) n (%)
same,Any TEAE related to BOS leading to BOS discontinuation,[3],1 (14) n (%)
same,Any TEAE related to BOS leading to study discontinuation,[3],1 (14) n (%)
same,Any TEAE resulting in death,[3],0 n (%)
same,"Any TEAE, grade ≥3",[3],6 (86) n (%)
same,Serious TEAEs related to BOS,[3],0 n (%)
same,"Serious TEAEs, any",[3],2 (29) n (%)
same,"TEAE related to BOS, CTCAE grade ≥3: Anemia",[3],0 n (%)
same,"TEAE related to BOS, CTCAE grade ≥3: Asthenia",[3],0 n (%)
same,"TEAE related to BOS, CTCAE grade ≥3: Blood creatinine phosphokinase increased",[3],2 (29) n (%)
same,"TEAE related to BOS, CTCAE grade ≥3: Diarrhea",[3],0 n (%)
same,"TEAE related to BOS, CTCAE grade ≥3: Hypophosphatemia",[3],2 (29) n (%)
same,"TEAE related to BOS, CTCAE grade ≥3: Lymphopenia",[3],0 n (%)
same,"TEAE related to BOS, CTCAE grade ≥3: Muscular weakness",[3],0 n (%)
same,"TEAE related to BOS, CTCAE grade ≥3: Myositis",[3],0 n (%)
same,"TEAE related to BOS, CTCAE grade ≥3: Neutropenia",[3],0 n (%)
same,"TEAE related to BOS, CTCAE grade ≥3: Neutrophil count decreased",[3],1 (14) n (%)
same,"TEAE related to BOS, any",[3],7 (100) n (%)
same,"TEAE related to BOS, grade ≥3",[3],6 (86) n (%)
same,patients who discontinued study treatment due to AEs,"part B, % of 54 screened",7 (13%) n (%)
same,BOS172738-related TEAEs,"parts A and B, final cut-off",85%
same,"BOS172738-related TEAEs, grade ≥3","parts A and B, final cut-off",54%
same,BOS172738-related grade ≥3 anemia,"parts A and B, final cut-off",9%
same,BOS172738-related grade ≥3 blood creatine phosphokinase increased,"parts A and B, final cut-off",25%
same,BOS172738-related grade ≥3 neutrophil count decreased,"parts A and B, final cut-off",10%
same,patients with at least one TEAE,"parts A and B, final data cut-off",100%
same,elevated blood creatine phosphokinase leading to dose interruption,pooled data,28%
same,elevated blood creatine phosphokinase leading to dose reduction,pooled data,17%
same,elevated blood creatine phosphokinase leading to treatment discontinuation,pooled data,2%
